Data from ChEMBL document CHEMBL1255280, “P-glycoprotein limits oral availability, brain penetration, and toxicity of an anionic drug, the antibiotic salinomycin” (Antimicrob Agents Chemother, 2008).

Columns and labels:
[1] = AUC (0 to 6 hrs) in wild-type mouse at 10 mg/kg, po; type: ADME, organism-based; parameters: time < 6 hr, dose 10 mg/kg, route oral; conditions: plasma
Summary of the method: (§1)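 Fasted (3 h) FVB WT mice (n = 5) were given 10 mg/kg by gavage (10 ml/kg of 1 mg/ml, an ethanol stock diluted 10-fold in saline). Tail-vein plasma was collected from 0.25 to 6 h and measured by LC-MS/MS. Only the trapezoidal AUC0-6 was calculated. Cmax and Tmax were taken from the observed data.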

[2] = Cmax in wild-type mouse at 10 mg/kg, po; type: ADME, organism-based; parameters: dose 10 mg/kg, route oral; conditions: in vivo; summary of the method: as §1
[3] = Tmax in wild-type mouse at 10 mg/kg, po; type: ADME, organism-based; parameters: dose 10 mg/kg, route oral; conditions: in vivo; summary of the method: as §1
[4] = AUC (0 to 6 hrs) in wild-type mouse at 1 mg/kg, po; type: ADME, organism-based; parameters: time < 6 hr, dose 1 mg/kg, route oral; conditions: plasma
Summary of the method: (§2)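 Male FVB WT or Mdr1a/1b–/– mice (n = 5) were fasted 3 h. They received 1 mg/kg by gavage (10 ml/kg of 0.1 mg/ml, made as an ethanol stock diluted 100-fold in saline). Tail-vein plasma was sampled at 0.25, 0.5, 1, 2, 4 and 6 h and analysed by LC-MS/MS. Noncompartmental trapezoidal AUC0-6 and AUC(0-∞). Cmax and Tmax were taken from the observed data.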

[5] = AUC (0 to infinity) in wild-type mouse at 1 mg/kg, po; type: ADME, organism-based; parameters: time infinity, dose 1 mg/kg, route oral; conditions: plasma; summary of the method: as §2
[6] = Cmax in wild-type mouse at 1 mg/kg, po; type: ADME, organism-based; parameters: dose 1 mg/kg, route oral; conditions: in vivo; summary of the method: as §2
[7] = Tmax in wild-type mouse at 1 mg/kg, po; type: ADME, organism-based; parameters: dose 1 mg/kg, route oral; conditions: in vivo; summary of the method: as §2
[8] = AUC (0 to 6 hrs) in mdr1a/1b double knockout mouse at 1 mg/kg, po; type: ADME, organism-based; parameters: time < 6 hr, dose 1 mg/kg, route oral; conditions: plasma; summary of the method: as §2
[9] = AUC (0 to infinity) in mdr1a/1b double knockout mouse at 1 mg/kg, po; type: ADME, organism-based; parameters: dose 1 mg/kg, route oral, time infinity; conditions: plasma; summary of the method: as §2
[10] = Cmax in mdr1a/1b double knockout mouse at 1 mg/kg, po; type: ADME, organism-based; parameters: dose 1 mg/kg, route oral; conditions: in vivo; summary of the method: as §2
[11] = Tmax in mdr1a/1b double knockout mouse at 1 mg/kg, po; type: ADME, organism-based; parameters: dose 1 mg/kg, route oral; conditions: in vivo; summary of the method: as §2
[12] = AUC (0 to 6 hrs) in wild-type mouse at 1 mg/kg, iv; type: ADME, organism-based; parameters: time < 6 hr, dose 1 mg/kg, route intravenous; conditions: plasma
Summary of the method: (§3)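 Male FVB WT or Mdr1a/1b–/– mice (n = 5). Dosing solution was 10 mg/ml in absolute ethanol, diluted 50-fold with saline to 0.2 mg/ml, and given as a single i.v. tail-vein bolus of 1 mg/kg (5 ml/kg). Tail-vein plasma was sampled at 0.125–6 h and analysed by LC-MS/MS. Noncompartmental analysis with trapezoidal AUC0-6 and AUC(0-∞). CL = dose/AUC(0-∞). Wilcoxon rank sum test.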

[13] = AUC (0 to infinity) in wild-type mouse at 1 mg/kg, iv; type: ADME, organism-based; parameters: time infinity, dose 1 mg/kg, route intravenous; conditions: plasma; summary of the method: as §3
[14] = AUC (0 to 6 hrs) in mdr1a/1b double knockout mouse at 1 mg/kg, iv; type: ADME, organism-based; parameters: time < 6 hr, dose 1 mg/kg, route intravenous; conditions: plasma; summary of the method: as §3
[15] = AUC (0 to infinity) in mdr1a/1b double knockout mouse at 1 mg/kg, iv; type: ADME, organism-based; parameters: time infinity, dose 1 mg/kg, route intravenous; conditions: plasma; summary of the method: as §3
[16] = Plasma clearance in wild-type mouse at 1 mg/kg, iv; type: ADME, organism-based; parameters: dose 1 mg/kg, route intravenous
[17] = Plasma clearance in mdr1a/1b double knockout mouse at 1 mg/kg, iv; type: ADME, organism-based; parameters: dose 1 mg/kg, route intravenous; summary of the method: as §3
Mus musculus [18] = assay: Toxicity in mdr1a/1b double knockout mouse assessed as decrease in respiratory frequency at 10 mg/kg, po after 15 to 30 mins; type: organism-based; parameters: dose 10 mg/kg, route oral; conditions: in vivo
Summary of the method: (§4)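 Fasted (3 h) WT and Mdr1a/1b–/– mice (n = 5) received 10 mg/kg orally by gavage in ethanol/saline (10 ml/kg). They were observed 15 to 30 min after dosing for signs of poisoning, including limb paralysis and respiratory frequency.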

Mus musculus [19] = assay: Toxicity in mdr1a/1b double knockout mouse assessed as paralyzed fore limb and hind limb at 10 mg/kg, po after 15 to 30 mins; type: organism-based, Hindlimb; parameters: dose 10 mg/kg, route oral; conditions: in vivo; summary of the method: as §4
Mus musculus [20] = assay: Toxicity in wild-type mouse at 10 mg/kg, po after 15 to 30 mins; type: organism-based; parameters: dose 10 mg/kg, route oral; conditions: in vivo; summary of the method: as §4
Mus musculus [21] = assay: Toxicity in mdr1a/1b double knockout mouse at 1 mg/kg, po; type: organism-based; parameters: dose 1 mg/kg, route oral; conditions: in vivo
Mus musculus [22] = assay: Ratio of AUC (0 to infinity) in mdr1a/1b double knockout mouse to AUC (0 to infinity) in wild-type mouse at 1 mg/kg, po; type: ADME, organism-based; parameters: dose 1 mg/kg, route oral; conditions: in vivo; summary of the method: as §2
Mus musculus [23] = assay: Ratio of AUC (0 to 6 hrs) in mdr1a/1b double knockout mouse to AUC (0 to 6 hrs) in wild-type mouse at 1 mg/kg, po; type: ADME, organism-based; parameters: dose 1 mg/kg, route oral; conditions: in vivo; summary of the method: as §2
Mus musculus [24] = assay: Ratio of Cmax in mdr1a/1b double knockout mouse to Cmax in wild-type mouse at 1 mg/kg, po; type: ADME, organism-based; parameters: dose 1 mg/kg, route oral; conditions: in vivo; summary of the method: as §2
Mus musculus [25] = assay: Ratio of Tmax in mdr1a/1b double knockout mouse to Tmax in wild-type mouse at 1 mg/kg, po; type: ADME, organism-based; parameters: dose 1 mg/kg, route oral; conditions: in vivo; summary of the method: as §2
Mus musculus [26] = assay: Ratio of AUC (0 to 6 hrs) in mdr1a/1b double knockout mouse to AUC (0 to 6 hrs) in wild-type mouse at 1 mg/kg, IV; type: ADME, organism-based; parameters: dose 1 mg/kg, route intravenous; conditions: in vivo; summary of the method: as §3
Mus musculus [27] = assay: Ratio of AUC (0 to infinity) in mdr1a/1b double knockout mouse to AUC (0 to infinity) in wild-type mouse at 1 mg/kg, iv; type: ADME, organism-based; parameters: dose 1 mg/kg, route intravenous; conditions: in vivo; summary of the method: as §3
Mus musculus [28] = assay: Ratio of plasma clearance in mdr1a/1b double knockout mouse to plasma clearance in wild-type mouse at 1 mg/kg, iv; type: ADME, organism-based; parameters: dose 1 mg/kg, route intravenous; conditions: in vivo; summary of the method: as §3
[29] = Drug uptake in wild-type mouse plasma at 1 mg/kg, iv after 180 mins by LC-MS/MS analysis; type: ADME, organism-based; parameters: dose 1 mg/kg, route intravenous; conditions: read-out: Drug uptake
Summary of the method: (§5)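 WT or Mdr1a/1b–/– mice (n = 4) received a single 1 mg/kg i.v. tail-vein bolus (5 ml/kg; 0.2 mg/ml in ethanol/saline). At 180 min, plasma, brain, liver and small intestinal contents were collected. Salinomycin was quantified by LC-MS/MS. Brain/plasma ratios were calculated. Wilcoxon rank sum test.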

[30] = Drug uptake in wild-type mouse brain at 1 mg/kg, iv after 180 mins by LC-MS/MS analysis; type: ADME, organism-based; parameters: dose 1 mg/kg, route intravenous; conditions: read-out: Drug uptake; summary of the method: as §5
[31] = Drug uptake in wild-type mouse liver at 1 mg/kg, iv after 180 mins by LC-MS/MS analysis; type: ADME, organism-based; parameters: dose 1 mg/kg, route intravenous; conditions: read-out: Drug uptake; summary of the method: as §5
[32] = Drug uptake in wild-type mouse small intestinal content at 1 mg/kg, iv after 180 mins by LC-MS/MS analysis; type: ADME, organism-based; parameters: dose 1 mg/kg, route intravenous; conditions: read-out: Drug uptake; summary of the method: as §5
[33] = Ratio of drug uptake in brain to drug uptake in plasma in wild-type mouse at 1 mg/kg, iv after 180 mins by LC-MS/MS analysis; type: ADME, organism-based; parameters: dose 1 mg/kg, route intravenous; summary of the method: as §5
[34] = Drug uptake in mdr1a/1b double knockout mouse plasma at 1 mg/kg, iv after 180 mins by LC-MS/MS analysis; type: ADME, organism-based; parameters: dose 1 mg/kg, route intravenous; conditions: read-out: Drug uptake; summary of the method: as §5
[35] = Drug uptake in mdr1a/1b double knockout mouse brain at 1 mg/kg, iv after 180 mins by LC-MS/MS analysis; type: ADME, organism-based; parameters: dose 1 mg/kg, route intravenous; conditions: read-out: Drug uptake; summary of the method: as §5
[36] = Drug uptake in mdr1a/1b double knockout mouse liver at 1 mg/kg, iv after 180 mins by LC-MS/MS analysis; type: ADME, organism-based; parameters: dose 1 mg/kg, route intravenous; conditions: read-out: Drug uptake; summary of the method: as §5
[37] = Drug uptake in mdr1a/1b double knockout mouse small intestinal content at 1 mg/kg, iv after 180 mins by LC-MS/MS analysis; type: ADME, organism-based; parameters: dose 1 mg/kg, route intravenous; conditions: read-out: Drug uptake; summary of the method: as §5
[38] = Ratio of drug uptake in brain to drug uptake in plasma in mdr1a/1b double knockout mouse at 1 mg/kg, iv after 180 mins by LC-MS/MS analysis; type: ADME, organism-based; parameters: dose 1 mg/kg, route intravenous; summary of the method: as §5
Plasma = assay: Ratio of drug uptake in plasma in mdr1a/1b double knockout mouse to drug uptake in plasma in wild-type mouse at 1 mg/kg, iv after 180 mins by LC-MS/MS analysis; type: ADME, organism-based; parameters: dose 1 mg/kg, route intravenous; conditions: in vivo, 3 h; summary of the method: as §5
Brain = assay: Ratio of drug uptake in brain in mdr1a/1b double knockout mouse to drug uptake in brain in wild-type mouse at 1 mg/kg, iv after 180 mins by LC-MS/MS analysis; type: ADME, organism-based; parameters: dose 1 mg/kg, route intravenous; conditions: in vivo, 3 h; summary of the method: as §5
Liver = assay: Ratio of drug uptake in liver in mdr1a/1b double knockout mouse to drug uptake in liver in wild-type mouse at 1 mg/kg, iv after 180 mins by LC-MS/MS analysis; type: ADME, organism-based; parameters: dose 1 mg/kg, route intravenous; conditions: in vivo, 3 h; summary of the method: as §5
[39] = Ratio of drug uptake in small intestinal content in mdr1a/1b double knockout mouse to drug uptake in small intestinal content in wild-type mouse at 1 mg/kg, iv after 180 mins by LC-MS/MS analysis; type: ADME, organism-based; parameters: dose 1 mg/kg, route intravenous; conditions: in vivo, 3 h; summary of the method: as §5

CC[C@@H](C(=O)[C@@H](C)[C@@H](O)[C@H](C)[C@@H]1O[C@@H]([C@@H](CC)C(=O)O)CC[C@@H]1C)[C@H]1O[C@]2(C=C[C@@H](O)[C@]3(CC[C@@](C)([C@H]4CC[C@](O)(CC)[C@H](C)O4)O3)O2)[C@H](C)C[C@@H]1C [SALINOMYCIN]
AUC(0-t) at 6 h [1]: 2130 ng·h/mL | Cmax [2]: 517 ng/mL | Tmax [3]: 0.5 h | AUC(0-t) at 6 h [4]: 62.1 ng·h/mL | AUC(0-inf) [5]: 80.2 ng·h/mL | Cmax [6]: 13.2 ng/mL | Tmax [7]: 2 h | AUC(0-t) at 6 h [8]: 196 ng·h/mL | AUC(0-inf) [9]: 251 ng·h/mL | Cmax [10]: 41 ng/mL | Tmax [11]: 2 h | AUC(0-t) at 6 h [12]: 1310 ng·h/mL | AUC(0-inf) [13]: 1370 ng·h/mL | AUC(0-t) at 6 h [14]: 2370 ng·h/mL | AUC(0-inf) [15]: 2810 ng·h/mL | clearance [16]: 13.7 mL/min/kg | clearance [17]: 6.17 mL/min/kg | Activity (Mus musculus [18]): Toxic | Activity (Mus musculus [19]): Toxic | Activity (Mus musculus [20]): Non-toxic | Activity (Mus musculus [21]): Non-toxic | Ratio AUC (Mus musculus [22]): 3.1 | Ratio AUC (Mus musculus [23]): 3.2 | Ratio (Mus musculus [24]): 3.1 | Ratio (Mus musculus [25]): 1 | Ratio AUC (Mus musculus [26]): 1.8 | Ratio AUC (Mus musculus [27]): 2 | Ratio (Mus musculus [28]): 0.5 | concentration at 3 h [29]: 72.5 ng/mL | concentration at 3 h [30]: 9.2 ng/g | concentration at 3 h [31]: 7400 ng/g | concentration at 3 h [32]: 210 ng/g | Kp at 3 h [33]: 0.13 | concentration at 3 h [34]: 270 ng/mL | concentration at 3 h [35]: 53.2 ng/g | concentration at 3 h [36]: 6500 ng/g | concentration at 3 h [37]: 290 ng/g | Kp at 3 h [38]: 0.2 | Ratio (Plasma): 3.7 | Ratio (Brain): 5.8 | Ratio (Liver): 0.9 | Ratio [39]: 1.4
